Assay results gathered from unrelated publications.
Protocols differ between the studies behind these lines.
Target: Calcium/calmodulin-dependent protein kinase type 1 (CAMK1, Homo sapiens, UniProt Q14012)

COc1cc(Nc2cnc(C#N)c(O[C@H](C)CN(C)C)n2)ncc1-c1cnn(C)c1 — remaining activity (enzyme activity; inhibitor; radiometric; 1 µM): 92%
COc1cc(-c2cn(C3CCc4ccccc4N(CC(F)(F)F)C3=O)nn2)ccc1-n1ccc(C)n1 (centres unmarked) — remaining binding (cell-free assay; competition with immobilised ligand; 1 µM): 100%
COc1cc(-c2cc(-c3ccc(N4CCNCC4)cc3)cnc2C)cc(OC)c1OC — inhibition (enzyme activity; inhibitor; 0.1 µM): 1%
CCN(CC)CCNC(=O)c1c(C)[nH]c(/C=C2\C(=O)Nc3ccc(F)cc32)c1C — inhibition (enzyme activity; inhibitor; 0.3 µM): 21%
O=C1NC(=O)c2cc(Nc3ccc(F)cc3)c(Nc3ccc(F)cc3)cc21 — remaining signal (cell-free assay; 0.5 µM): 104%
COc1cc(Cl)c(C(=O)N[C@@H](CN[C@H]2CC[C@@H](N)CC2)Cc2ccc(C#N)cc2)cc1-c1ccc(CN[C@H](C)c2ccc(C)cc2)o1 — remaining activity (enzyme activity; inhibitor; 1 µM): 108%
Cc1ccc(Nc2nccc(N(C)c3ccc4c(C)n(C)nc4c3)n2)cc1S(N)(=O)=O — inhibition (enzyme activity; inhibitor; 0.3 µM): 13%
CC(=O)C1=C(C)N(c2cccc(C(F)(F)F)c2)C(=O)N[C@@H]1c1ccc(C#N)nc1 — remaining binding (cell-free assay; competition with immobilised ligand; 1 µM): 86.7%
COc1cc2ncnc(Nc3ccc(F)c(Cl)c3)c2cc1OCCCN1CCOCC1 — remaining signal (cell-free assay; 0.5 µM): 102%
CC/C(=N\NC(=O)NCc1cccc(O)c1)c1ccc(O)c(C)c1O — inhibition (enzyme activity; inhibitor; 0.1 µM): -2.3%
CC(C)(C)C(=O)c1sc(NC2CCCCC2)nc1N — remaining activity (enzyme activity; inhibitor; 10 µM): 109%
CCc1ccccc1C(=O)Nc1n[nH]c2c(C)c(F)c(C3C(C#N)=C(C)N(C)C(C)=C3C#N)cc12 — remaining binding (cell-free assay; competition with immobilised ligand; 1 µM): 76%
O=C(Nc1cnn(-c2csc(C(=O)NC3COC3)c2)c1)Nc1ccccc1Cl — remaining activity (enzyme activity; inhibitor; 5 µM): 87.1%
FC(F)c1nc2ccccc2n1-c1nc(N2CCOCC2)nc(N2CCOCC2)n1 — remaining activity (enzyme activity; inhibitor; 10 µM): 114%
CC(=O)N1CCC(c2ccc(C(=O)NC3=NCCN3)cc2C(F)(F)F)CC1 — remaining binding (cell-free assay; competition with immobilised ligand; 1 µM): 100%
COc1cccc2c(NCc3ccccc3)nc(-n3c(N)nc4ccccc43)nc12 — inhibition (target engagement in cells; inhibitor; chemoproteomics; 20 mM): -2.1%
O=C(Nc1cnc(Oc2ccc(F)cc2)nc1)N1CCc2ncccc2[C@@H]1c1ccc(F)cc1 — remaining binding (cell-free assay; competition with immobilised ligand; 1 µM): 73%
CC(C)(O)[C@H]1CC[C@H](Nc2ccc3ncc(-c4cccc(C(F)(F)F)c4)n3n2)CC1 — remaining activity (enzyme activity; inhibitor; 1 µM): 100%
CCCOc1ccc([C@@H]2[C@@H](C(=O)O)[C@H](c3ccc4c(c3)OCO4)CN2CC(=O)Nc2c(CC)cccc2CC)cc1 — remaining binding (cell-free assay; competition with immobilised ligand; 1 µM): 100%
Cc1cnc(NC2CCOCC2)nc1-n1cnc(C(=O)NC(CN)c2cc(F)cc(Cl)c2)c1 (centres unmarked) — remaining activity (enzyme activity; inhibitor; radiometric; 1 µM): 88%
